Test results published in publication PMC3974318 (Memórias do Instituto Oswaldo Cruz, 2013).
Entries after “also recorded” stand apart in the source; their conditions may differ.

What was measured:
[1] = system: Erythrocytes; assay: Cytotoxic activity: haemolysis of erythrocytes; assay type: cell-based, Human; details: for toxicity to mammalian erythrocytes (lysis), in words: 3 h, 37 °C
Outline: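 Blood from healthy human donors was defibrinated and washed in glycosylated saline. A 3% erythrocyte suspension in glycosylated saline was incubated with a range of test compound concentrations for 3 h at 37 °C. Supernatant absorbance at 550 nm was compared with 1% Triton X-100-treated wells to give percent haemolysis.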

[2] = system: axenic amastigotes of Leishmania amazonensis; assay: Cell viability by propidium iodide staining, flow cytometry; assay type: cell-based
[3] = system: axenic amastigote forms of L. amazonensis; assay: Mitochondrial membrane potential by rhodamine 123, flow cytometry; assay type: cell-based, Leishmania amazonensis; details: 3 h, 32 °C, untreated cells 93.7%
[4] = system: promastigote forms of Leishmania amazonensis; assay: Ultrastructural analysis by SEM and TEM; assay type: cell-based; details: 2.5 µg/mL, 72 h
[5] = system: intracellular trypanosomes; details: ref Izumi et al. 2012; cited from earlier work
[6] = system: T. cruzi epimastigotes; details: extracellular replicative form; ref Izumi et al. (2012); cited from earlier work
[7] = 100 µg/mL, 3 h, 32 °C, negative control 11.4%

SMILES | toxicity to mammalian erythrocytes (lysis), in words [1] | PI-positive events, upper left quadrant gated percentage [2, 7] [%] | Rh123 upper right gated population percentage ([3]; 100 µg/mL) [%] | other results
C=C1C[C@@]23CC[C@H]4[C@@](C)(CCC[C@@]4(C)C(=O)O)[C@@H]2CC[C@@H]1C3 [Kaurenoic acid, kaur-16-ene-18-oic acid] | more toxic | 60.8 | 24.4 | selectivity index (SI) ([1]; figures fit CC50/IC50 promastigote): 5
C=C1CC[C@H]2C(C)(C)[C@@H](O)CC[C@]2(C)[C@H]1CC/C(C)=C/C(=O)O [Hydroxycopalic acid, 3β-hydroxylabda-8(20),13-dien-15-oic acid] | more toxic |  |  | ultrastructural changes (TEM) [4]: swollen mitochondria with the appearance of concentric membrane structures inside the organelle; inhibition of 50% against intracellular trypanosomes [5]: 0.6 µg/mL; ultrastructural changes in epimastigotes [6]: organelle disorganisation and membranous vacuole formation
N#CC(C#N)=NNc1cccc(Cl)c1 [CCCP, carbonyl cyanide m-chlorophenylhydrazone, reference compound] |  |  |  | Rh123 upper right gated population percentage ([3]; 200 µM): 53.1%
C=C1CC[C@@H]2[C@](C)(CCC[C@@]2(C)C(=O)O)[C@H]1CC[C@H](C)CC(=O)O [Pinifolic acid, labd-8(20)-ene-15,18-dioic acid] | did not cause lysis except at the maximum concentration tested | 68.4 | 32.4 | toxicity to mammalian erythrocytes (lysis), in words ([1]; listed as pinifolic acid): no toxicity was observed, except at the maximum concentration tested
C=C1CC[C@@H]2[C@](C)(CCC[C@@]2(C)C(=O)O)[C@H]1CCc1ccoc1 [Polyaltic acid, 15,16-epoxylabda-8(20),13(16),14-trien-19-oic acid] | did not cause lysis except at the maximum concentration tested; also recorded: no toxicity was observed, except at the maximum concentration tested |  |  | 
C=C1CC[C@@H]2C(C)(C)CCC[C@@]2(C)[C@@H]1CC/C(C)=C/C(=O)OC [Methyl copalate, methyl labd-8(20),13-dien-15-oate] |  |  |  | inhibition of 50% against intracellular trypanosomes [5]: 0.8 µg/mL
C=C1CC[C@@H]2[C@](C)(CCC[C@]2(C)C(=O)O)[C@H]1CC/C(C)=C/C(=O)O [Agathic acid, labd-8(20)-13-dien-15,19-dioic acid] |  | 63.4 | 27.5 | 
C[C@@H]1[C@H](O)[C@@H](C)/C=C/C=C/C=C/C=C/C=C/C=C/C=C/[C@H](O[C@@H]2O[C@H](C)[C@@H](O)[C@H](N)[C@@H]2O)C[C@@H]2O[C@](O)(C[C@@H](O)C[C@@H](O)[C@H](O)CC[C@@H](O)C[C@@H](O)CC(=O)O[C@H]1C)C[C@H](O)[C@H]2C(=O)O [Amphotericin B, reference compound] |  |  |  | PI-positive events, upper left quadrant gated percentage ([2]; positive control, concentration not given): 75.9%
